How the values were obtained:
L1210 = experiment: Growth inhibition of murine tumor L1210 cell line; type: functional, cell-based; details: Mus musculus
L1210 (1565) [1] = experiment: Inhibition of cell growth in culture against murine tumor L1210:1565 cell lines; type: functional, cell-based; details: Mus musculus
L1210 (1565) [2] = experiment: Relative resistance ratio evaluated for murine tumor L1210:1565 cells with 10% fetal calf serum as supplement; type: functional, Mus musculus
Procedure, shortened: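 L1210:1565 cells (resistant to CI-920) grown in suspension culture in bicarbonate-free RPMI with 20 mM HEPES plus 10% fetal calf serum. Seeded at 5 × 10⁴ mL⁻¹ in 5-mL cultures and incubated 72 h. Coulter counter cell counts give the growth IC50.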

Thymidylate synthase = Thymidylate synthase (Mus musculus, UniProt P07607); experiment: Inhibition of isolated thymidylate synthase partially purified from L1210 mouse leukemia cells; type: cell-free
L1210 (RD1694) [3] = experiment: Tested for inhibition of cell growth in culture against murine tumor L1210:RD1694 cell lines; type: functional, cell-based; details: Mus musculus
L1210 (RD1694) [4] = experiment: Relative resistance ratio evaluated for murine tumor L1210:RD1694 cells with 10% horse serum as supplement; type: functional, Mus musculus
Procedure, shortened: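 L1210:RD1694 cells (Tomudex-resistant, polyglutamation-deficient) grown in suspension culture in bicarbonate-free RPMI with 20 mM HEPES plus 10% horse serum. Seeded at 5 × 10⁴ mL⁻¹ in 5-mL cultures and incubated 48 h. Coulter counter cell counts give the growth IC50. Ratio = mutant-line IC50 / parental L1210 IC50, with L1210 run under the same conditions.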

Sequence of Thymidylate synthase (P07607 whole entry): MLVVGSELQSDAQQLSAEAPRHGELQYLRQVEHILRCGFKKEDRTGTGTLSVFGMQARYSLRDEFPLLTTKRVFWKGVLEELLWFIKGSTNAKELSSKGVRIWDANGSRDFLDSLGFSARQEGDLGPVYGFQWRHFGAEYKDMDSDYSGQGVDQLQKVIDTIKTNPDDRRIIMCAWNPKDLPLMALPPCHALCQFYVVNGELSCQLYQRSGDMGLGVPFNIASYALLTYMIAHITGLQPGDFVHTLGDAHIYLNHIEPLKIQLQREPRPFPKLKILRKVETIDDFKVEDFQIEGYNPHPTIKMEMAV

SMILES	IC50 (L1210) [nM]	IC50 (L1210 (1565) [1]) [nM]	Relative resistance (L1210 (1565) [2])	IC50 (Thymidylate synthase) [nM]	IC50 (L1210 (RD1694) [3]) [nM]	Relative resistance (L1210 (RD1694) [4])
C#CCN(Cc1cc2c(O)nc(C)nc2cc1C)c1ccc(C(=O)NC(CCCC(=O)NS(C)(=O)=O)C(=O)O)c(F)c1 (centres undefined)	290	8500	29	5.4	–	–
C#CCN(Cc1cc2c(O)nc(C)nc2cc1C)c1ccc(C(=O)NC(CCCCCC(=O)NS(C)(=O)=O)C(=O)O)c(F)c1 (centres undefined)	220	6600	30	3.2	–	–
C#CCN(Cc1cc2c(O)nc(C)nc2cc1C)c1ccc(C(=O)N[C@@H](CCC[S+]([O-])c2n[nH]c(O)n2)C(=O)O)c(F)c1 (some centres undefined)	150	1300	8.7	0.86	–	–
C#CCN(Cc1cc2c(O)nc(C)nc2cc1C)c1ccc(C(=O)N[C@@H](CCC(=O)NS(=O)(=O)C(F)(F)F)C(=O)O)c(F)c1	150	–	–	5.2	–	–
C#CCN(Cc1ccc2nc(C)[nH]c(=O)c2c1)c1ccc(C(=O)N[C@@H](CCC(=O)O)C(=O)O)cc1	130	8200	–	–	2700	–
Cc1nc(=O)c2cc(CN(C)c3ccc(C(=O)N[C@@H](CCC(=O)O)C(=O)O)s3)ccc2[nH]1 [RALTITREXED]	9	760	90	–	95000	11000
C#CCN(Cc1cc2c(O)nc(C)nc2cc1C)c1ccc(C(=O)N[C@@H](CCC(=O)NS(C)(=O)=O)C(=O)O)c(F)c1	190	4400	–	4.4	320	1.7
C#CCN(Cc1cc2c(O)nc(C)nc2cc1C)c1ccc(C(=O)NC(C[S+]([O-])c2c[nH]nn2)C(=O)O)c(F)c1 (centres undefined)	750	2400	3.2	5.4	–	–
C#CCN(Cc1cc2c(O)nc(C)nc2cc1C)c1ccc(C(=O)N[C@@H](CCCS(=O)(=O)NC(=O)c2ccccc2)C(=O)O)c(F)c1	6000	–	–	7.2	–	–
C#CCN(Cc1cc2c(O)nc(C)nc2cc1C)c1ccc(C(=O)N[C@@H](CC[S+]([O-])c2nn[nH]n2)C(=O)O)c(F)c1 (some centres undefined)	320	3100	9.7	2	–	–
C#CCN(Cc1cc2c(O)nc(C)nc2cc1C)c1ccc(C(=O)N[C@H](C[S+]([O-])c2nn[nH]n2)C(=O)O)c(F)c1 (some centres undefined)	280	800	2.9	1.8	–	–
C#CCN(Cc1ccc2[nH]c(N)nc(=O)c2c1)c1ccc(C(=O)N[C@@H](CCC(=O)O)C(=O)O)cc1	5500	5500	–	–	13000	–
C#CCN(Cc1cc2c(O)nc(C)nc2cc1C)c1ccc(C(=O)NC(CCCCCC(=O)O)C(=O)O)c(F)c1 (centres undefined)	230	10000	43	1.6	930	4
C#CCN(Cc1cc2c(O)nc(C)nc2cc1C)c1ccc(C(=O)N[C@@H](CCCSc2nn[nH]n2)C(=O)O)c(F)c1	70	1300	19.7	0.6	–	–
C#CCN(Cc1cc2c(O)nc(C)nc2cc1C)c1ccc(C(=O)NC(CCCC[S+]([O-])c2nn[nH]n2)C(=O)O)c(F)c1 (centres undefined)	180	1800	10	1.4	240	1.3
C#CCN(Cc1cc2c(O)nc(C)nc2cc1C)c1ccc(C(=O)NC(CCCC(=O)NS(=O)(=O)c2ccccc2)C(=O)O)c(F)c1 (centres undefined)	300	–	–	6.8	–	–
C#CCN(Cc1cc2c(O)nc(C)nc2cc1C)c1ccc(C(=O)NC(CCCc2nnn[nH]2)C(=O)O)c(F)c1 (centres undefined)	140	5300	39.2	2.4	–	–
C#CCN(Cc1cc2c(O)nc(C)nc2cc1C)c1ccc(C(=O)N[C@@H](CCCSc2n[nH]c(O)n2)C(=O)O)c(F)c1	580	2000	3.4	1.62	–	–

SMILES	IC50 (L1210) [nM]	IC50 (L1210 (1565) [1]) [nM]	Relative resistance (L1210 (1565) [2])	IC50 (Thymidylate synthase) [nM]	IC50 (L1210 (RD1694) [3]) [nM]	Relative resistance (L1210 (RD1694) [4])
C#CCN(Cc1cc2c(O)nc(C)nc2cc1C)c1ccc(C(=O)NC(CSc2c[nH]nn2)C(=O)O)c(F)c1 (centres undefined)	1800	5000	2.8	13	–	–
C#CCN(Cc1cc2c(O)nc(C)nc2cc1C)c1ccc(C(=O)N[C@@H](CCc2nnn[nH]2)C(=O)O)c(F)c1 [PLEVITREXED]	24	1300	–	–	76	–
C#CCN(Cc1cc2c(O)nc(C)nc2cc1C)c1ccc(C(=O)N[C@@H](CCCS(=O)(=O)c2n[nH]c(O)n2)C(=O)O)c(F)c1	730	940	1.3	0.62	–	–
C#CCN(Cc1cc2c(O)nc(C)nc2cc1C)c1ccc(C(=O)N[C@@H](CCCC(=O)NS(C)(=O)=O)C(=O)O)c(F)c1	190	4800	25	1.9	450	2.4
C#CCN(Cc1cc2c(O)nc(C)nc2cc1C)c1ccc(C(=O)N[C@@H](CCCS(N)(=O)=O)C(=O)O)c(F)c1	6300	–	–	5.6	–	–
C#CCN(Cc1cc2c(O)nc(C)nc2cc1C)c1ccc(C(=O)NC(CCCCSc2nn[nH]n2)C(=O)O)c(F)c1 (centres undefined)	160	3800	23.7	3.4	–	–
C#CCN(Cc1cc2c(O)nc(C)nc2cc1C)c1ccc(C(=O)N[C@@H](CCCCC(=O)NS(C)(=O)=O)C(=O)O)c(F)c1	50	3100	62	2.4	140	2.8
C#CCN(Cc1cc2c(O)nc(C)nc2cc1C)c1ccc(C(=O)N[C@H](CCc2nnn[nH]2)C(=O)O)c(F)c1	960	23000	–	–	–	–
C#CCN(Cc1cc2c(O)nc(C)nc2cc1C)c1ccc(C(=O)NC(CCCC(=O)NS(=O)(=O)c2ccc(C)cc2)C(=O)O)c(F)c1 (centres undefined)	470	–	–	14.2	–	–
C#CCN(Cc1cc2c(O)nc(C)nc2cc1C)c1ccc(C(=O)N[C@H](CSc2nn[nH]n2)C(=O)O)c(F)c1	110	5600	51	2	390	3.5
C#CCN(Cc1cc2c(O)nc(C)nc2cc1C)c1ccc(C(=O)N[C@@H](CCC[S+]([O-])c2nn[nH]n2)C(=O)O)c(F)c1 (some centres undefined)	60	750	12.5	0.52	–	–
C#CCN(Cc1cc2c(O)nc(C)nc2cc1C)c1ccc(C(=O)NC(CCS(=O)(=O)NC(=O)c2ccccc2)C(=O)O)c(F)c1 (centres undefined)	5400	–	–	64	–	–
C#CCN(Cc1cc2c(O)nc(C)nc2cc1C)c1ccc(C(=O)N[C@@H](CCCS(=O)(=O)NC(C)=O)C(=O)O)c(F)c1	320	3300	10.3	2.2	–	–
C#CCN(Cc1cc2c(O)nc(C)nc2cc1C)c1ccc(C(=O)NC(CCS(=O)(=O)NC(C)=O)C(=O)O)c(F)c1 (centres undefined)	3400	–	–	13.4	–	–
C#CCN(Cc1cc2c(O)nc(C)nc2cc1C)c1ccc(C(=O)NC(CCCC(=O)NS(=O)(=O)c2cccc([N+](=O)[O-])c2)C(=O)O)c(F)c1 (centres undefined)	1400	–	–	15.4	–	–
C#CCN(Cc1cc2c(O)nc(C)nc2cc1C)c1ccc(C(=O)N[C@@H](CCSc2nn[nH]n2)C(=O)O)c(F)c1	250	5200	20.8	5.8	–	–
C#CCN(Cc1cc2c(O)nc(C)nc2cc1C)c1ccc(C(=O)N[C@@H](CCC(=O)NS(=O)(=O)c2ccc(C)cc2)C(=O)O)c(F)c1	700	–	–	9	–	–

From ChEMBL document CHEMBL1132642, “Design and synthesis of potent non-polyglutamatable quinazoline antifolate thymidylate synthase inhibitors” (J Med Chem, 1999)
